Measurements from EPA's CvTdb concentration-time database.

How the values were obtained:
Rat [1] = assay: concentration in plasma after dosing; conditions: dosed: Perfluorodecanoic acid, 2 mg/kg, oral, Male, Harlan Sprague Dawley
Rat [2] = assay: concentration in kidney after dosing; conditions: 24 h; dosed: Perfluorodecanoic acid; 10 mg/kg; oral; Male; Harlan Sprague Dawley
Rat [3] = assay: concentration in kidney after dosing; conditions: 24 h; dosed: Perfluorodecanoic acid; 10 mg/kg; oral; Female; Harlan Sprague Dawley
Rat [4] = assay: concentration in liver after dosing; conditions: 1 h; dosed: Perfluorodecanoic acid; 10 mg/kg; oral; Male; Harlan Sprague Dawley
Rat [5] = assay: concentration in liver after dosing; conditions: 1848 h; dosed: Perfluorodecanoic acid; 10 mg/kg; oral; Male; Harlan Sprague Dawley
Rat [6] = assay: concentration in plasma after dosing; conditions: 20 h; dosed: Di-n-butyl phthalate; 100 mg/kg; oral; Male; Sprague-Dawley
Rat [7] = assay: concentration in plasma after dosing; conditions: 0.25 h; dosed: Di-n-butyl phthalate; 100 mg/kg; oral; Male; Sprague-Dawley
Rat [8] = assay: concentration in plasma after dosing; conditions: 5 min; dosed: Di-n-butyl phthalate; 20 mg/kg; iv; Male; Sprague-Dawley
Rat [9] = assay: concentration in plasma after dosing; conditions: 10 h; dosed: Di-n-butyl phthalate; 100 mg/kg; oral; Male; Sprague-Dawley
Rat [10] = assay: concentration in plasma after dosing; conditions: dosed: dichloroacetic acid, 10 mg/kg, oral, Male, Harlan Sprague Dawley
Rat [11] = assay: concentration in plasma after dosing; conditions: dosed: Wyeth-14643, 5.0 mg/kg, oral, Male, Sprague-Dawley
Rat [12] = assay: concentration in plasma after dosing; conditions: 0.25 h; dosed: Wyeth-14643; 5.0 mg/kg; oral; Male; Sprague-Dawley
Rat [13] = assay: concentration in plasma after dosing; conditions: 5 min; dosed: Wyeth-14643; 2.0 mg/kg; oral; Male; Sprague-Dawley
Rat [14] = assay: concentration in plasma after dosing; conditions: 1 h; dosed: Wyeth-14643; 5.0 mg/kg; oral; Male; Sprague-Dawley
Rat [15] = assay: concentration in plasma after dosing; conditions: 2.5 min; dosed: Wyeth-14643; 2.0 mg/kg; iv; Male; Sprague-Dawley
human = assay: amount in urine after dosing (mg cumulative excretion); conditions: dosed: trichloroethylene, inhalation, duration: 8 hr
Summary of the method: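 Points were largely digitised from plot screenshots with WebPlotDigitizer or otherwise copied from tables, and they remain in the units each source reported. They come from published in vivo toxicokinetic studies and two structured collections. Sampling and analytical methods follow each source and were often not reported.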

Rat [16] = assay: concentration in thymus after dosing; conditions: 8 h; dosed: Bis 2-Chloroethoxy Methane; 20 mg/kg; iv; Female; Harlan Sprague-Dawley
Rat [17] = assay: concentration in thymus after dosing; conditions: 5 h; dosed: Bis 2-Chloroethoxy Methane; 20 mg/kg; iv; Female; F344
Rat [18] = assay: concentration in plasma after dosing; conditions: 40 min; dosed: Bis 2-Chloroethoxy Methane; 20 mg/kg; iv; Male; F344
Rat [19] = assay: concentration in plasma after dosing; conditions: 2 h; dosed: Bis 2-Chloroethoxy Methane; 20 mg/kg; iv; Male; F344
Rat [20] = assay: concentration in plasma after dosing; conditions: dosed: Fluorotelomer alcohol 8+2, 40 mg/kg, iv, Male, F344
Rat [21] = assay: concentration in heart after dosing; conditions: 10 h; dosed: Thiodiglycolic Acid; 20 mg/kg; iv; Male; F344
Rat [22] = assay: concentration in thymus after dosing; conditions: 3 h; dosed: Thiodiglycolic Acid; 20 mg/kg; iv; Male; Harlan Sprague Dawley
Rat [23] = assay: concentration in heart after dosing; conditions: 40 min; dosed: Thiodiglycolic Acid; 20 mg/kg; iv; Female; Harlan Sprague Dawley
Rat [24] = assay: concentration in heart after dosing; conditions: 1 h; dosed: Thiodiglycolic Acid; 20 mg/kg; iv; Male; Harlan Sprague Dawley
Rat [25] = assay: concentration in heart after dosing; conditions: 20 min; dosed: Thiodiglycolic Acid; 20 mg/kg; iv; Female; Harlan Sprague Dawley
Rat [26] = assay: concentration in plasma after dosing; conditions: 6 h; dosed: Primidone; 80 mg/kg; oral; Female; F344
Rat [27] = assay: concentration in plasma after dosing; conditions: 1.5 h; dosed: Primidone; 80 mg/kg; oral; Male; F344

O=C(O)C(F)(F)C(F)(F)C(F)(F)C(F)(F)C(F)(F)C(F)(F)C(F)(F)C(F)(F)C(F)(F)F [Perfluorodecanoic acid]
Rat [1]
Conditions	concentration in plasma [ng/mL]
1 h	4920
192 h	5100
2520 h	882

Conditions	concentration in kidney [ng/g]	concentration in liver [ng/g]
Rat [2]	29300	–
Rat [3]	57900	–
Rat [4]	–	58100
Rat [5]	–	32000

CCCCOC(=O)c1ccccc1C(=O)O [Mono-n-butyl phthalate]
Conditions	concentration in plasma [ng/mL]
Rat [6]	414
Rat [7]	13200
Rat [8]	22800
Rat [9]	1170

O=C(O)C(Cl)Cl [dichloroacetic acid]
Rat [10]
Conditions	concentration in plasma [ng/mL]
10 min	862
50 min	167

Cc1cccc(Nc2cc(Cl)nc(SCC(=O)O)n2)c1C
Rat [11]
Conditions	concentration in plasma [ng/mL]
5 min	572
8 h	255

Conditions	concentration in plasma [ng/mL]
Rat [12]	2450
Rat [13]	401
Rat [14]	5440
Rat [15]	30500

O=C(O)C(Cl)(Cl)Cl [trichloroacetic acid]
human
Conditions	amount in urine
7.504 h, 97 ppm	6.26
7.706 h, 97 ppm	3.69
10.24 h, 54 ppm	5.68
11.01 h, 54 ppm	9.23
23.46 h, 97 ppm	32.7
23.84 h, 97 ppm	36.5
24.26 h, 54 ppm	25.8
24.54 h, 54 ppm	30.2
47.49 h, 97 ppm	113
47.71 h, 97 ppm	101
48.03 h, 54 ppm	88.6
48.27 h, 54 ppm	72
70.31 h, 97 ppm	166
70.67 h, 97 ppm	141
71.68 h, 54 ppm	124
71.91 h, 54 ppm	110
95.13 h, 97 ppm	201
95.58 h, 54 ppm	177
95.7 h, 97 ppm	168
96.05 h, 54 ppm	145
119.2 h, 97 ppm	224
119.67 h, 97 ppm	190
119.76 h, 54 ppm	194
119.83 h, 54 ppm	164
142.97 h, 97 ppm	249
143.27 h, 97 ppm	206
143.82 h, 54 ppm	178
143.83 h, 54 ppm	217
167.26 h, 97 ppm	260
167.56 h, 97 ppm	217
167.82 h, 54 ppm	232
168.41 h, 54 ppm	188
191.33 h, 54 ppm	199
191.56 h, 97 ppm	269
191.61 h, 54 ppm	245
191.66 h, 97 ppm	224

ClCCOCOCCCl [Bis 2-Chloroethoxy Methane]
Conditions	concentration in plasma [ng/mL]	concentration in thymus [ng/g]
Rat [16]	–	13.2
Rat [17]	–	31.7
Rat [18]	1590	–
Rat [19]	282	–

OCCC(F)(F)C(F)(F)C(F)(F)C(F)(F)C(F)(F)C(F)(F)C(F)(F)C(F)(F)F [Fluorotelomer alcohol 8+2]
Rat [20]
Conditions	concentration in plasma [ng/mL]
3 h	505
5 min	23200

O=C(O)CSCC(=O)O [Thiodiglycolic Acid]
Conditions	concentration in heart [ng/g]	concentration in thymus [ng/g]
Rat [21]	483	–
Rat [22]	–	1430
Rat [23]	2840	–
Rat [24]	1520	–
Rat [25]	5330	–

CCC1(c2ccccc2)C(=O)NC(=O)NC1=O [Phenobarbital]
Conditions	concentration in plasma [ng/mL]
Rat [26]	1820
Rat [27]	3100
